Experimental data from ChEMBL document CHEMBL2331284, “Synthesis and biological evaluation of 1,3,4-thiadiazole analogues as novel AChE and BuChE inhibitors” (Eur J Med Chem, 2013).
Calls of active or inactive are those of the source. The rule behind the calls is not given here.

Tests used:
[1] = Selectivity ratio of IC50 for equine serum BChE to IC50 for electric eel AChE
Outline: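 Modified Ellman assay for both enzymes: electric eel AChE with ATCh, or equine serum BuChE with BTCh; DTNB; 0.1 M potassium phosphate pH 8. Compound preincubated 10 min before substrate, absorbance rise at 412 nm at 1-min intervals, 37 °C. Seven concentrations (10⁻³–10⁻⁹ M) run in triplicate. IC50 from log dose–response; ratio = IC50(BuChE)/IC50(AChE).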

Cholinesterase = Cholinesterase (Equus caballus, UniProt P81908); test: Inhibition of equine serum BChE using butyrylthiocholine iodide as substrate after 10 mins by Ellman method
Acetylcholinesterase = Acetylcholinesterase (Electrophorus electricus, UniProt O42275); test: Inhibition of electric eel AChE using […] as substrate after 10 mins by Ellman method
[2] = target: Acetylcholinesterase (Electrophorus electricus) (UniProt O42275); details: at 0.12 to 0.17 µM
[3] = target: Acetylcholinesterase (Electrophorus electricus) (UniProt O42275); test: Non-competitive inhibition of electric eel AChE using acetylcholine iodide as substrate at 0.10 to 0.14 uM by Lineweaver-Burk method

Sequence of Cholinesterase (P81908 whole entry): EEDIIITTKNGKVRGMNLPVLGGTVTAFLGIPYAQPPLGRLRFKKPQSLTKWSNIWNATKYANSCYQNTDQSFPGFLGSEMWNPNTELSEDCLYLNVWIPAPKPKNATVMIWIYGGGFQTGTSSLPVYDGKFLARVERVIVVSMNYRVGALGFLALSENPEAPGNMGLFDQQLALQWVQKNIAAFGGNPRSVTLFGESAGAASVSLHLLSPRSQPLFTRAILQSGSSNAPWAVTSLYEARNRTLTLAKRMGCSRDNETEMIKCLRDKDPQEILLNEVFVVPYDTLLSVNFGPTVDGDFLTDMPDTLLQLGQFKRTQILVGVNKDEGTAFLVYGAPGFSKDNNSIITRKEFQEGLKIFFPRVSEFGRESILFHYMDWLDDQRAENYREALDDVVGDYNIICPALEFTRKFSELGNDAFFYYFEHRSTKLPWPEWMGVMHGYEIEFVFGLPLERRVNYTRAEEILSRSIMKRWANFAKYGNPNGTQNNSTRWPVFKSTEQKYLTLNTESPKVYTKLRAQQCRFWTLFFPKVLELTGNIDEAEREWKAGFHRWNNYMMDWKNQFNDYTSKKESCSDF
Sequence of Acetylcholinesterase (O42275 whole entry): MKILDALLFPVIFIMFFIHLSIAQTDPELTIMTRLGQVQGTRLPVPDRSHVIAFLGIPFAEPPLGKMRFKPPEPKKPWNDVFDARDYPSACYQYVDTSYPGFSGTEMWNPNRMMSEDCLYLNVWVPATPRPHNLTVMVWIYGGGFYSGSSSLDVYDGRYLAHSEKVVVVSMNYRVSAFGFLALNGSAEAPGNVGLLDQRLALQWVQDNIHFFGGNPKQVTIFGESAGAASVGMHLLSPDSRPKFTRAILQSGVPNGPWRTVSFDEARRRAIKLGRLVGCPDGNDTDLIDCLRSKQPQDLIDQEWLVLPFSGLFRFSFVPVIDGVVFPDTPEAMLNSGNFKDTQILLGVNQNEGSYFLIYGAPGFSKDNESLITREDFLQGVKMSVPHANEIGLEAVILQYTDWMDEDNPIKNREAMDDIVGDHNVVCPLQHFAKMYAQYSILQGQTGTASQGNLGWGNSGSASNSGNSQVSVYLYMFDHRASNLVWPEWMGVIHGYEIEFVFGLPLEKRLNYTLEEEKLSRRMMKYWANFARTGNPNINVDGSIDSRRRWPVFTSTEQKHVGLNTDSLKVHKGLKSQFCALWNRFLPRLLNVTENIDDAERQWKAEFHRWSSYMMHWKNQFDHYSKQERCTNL
Sequence of Acetylcholinesterase (Electrophorus electricus) (O42275 24-633 limits assumed): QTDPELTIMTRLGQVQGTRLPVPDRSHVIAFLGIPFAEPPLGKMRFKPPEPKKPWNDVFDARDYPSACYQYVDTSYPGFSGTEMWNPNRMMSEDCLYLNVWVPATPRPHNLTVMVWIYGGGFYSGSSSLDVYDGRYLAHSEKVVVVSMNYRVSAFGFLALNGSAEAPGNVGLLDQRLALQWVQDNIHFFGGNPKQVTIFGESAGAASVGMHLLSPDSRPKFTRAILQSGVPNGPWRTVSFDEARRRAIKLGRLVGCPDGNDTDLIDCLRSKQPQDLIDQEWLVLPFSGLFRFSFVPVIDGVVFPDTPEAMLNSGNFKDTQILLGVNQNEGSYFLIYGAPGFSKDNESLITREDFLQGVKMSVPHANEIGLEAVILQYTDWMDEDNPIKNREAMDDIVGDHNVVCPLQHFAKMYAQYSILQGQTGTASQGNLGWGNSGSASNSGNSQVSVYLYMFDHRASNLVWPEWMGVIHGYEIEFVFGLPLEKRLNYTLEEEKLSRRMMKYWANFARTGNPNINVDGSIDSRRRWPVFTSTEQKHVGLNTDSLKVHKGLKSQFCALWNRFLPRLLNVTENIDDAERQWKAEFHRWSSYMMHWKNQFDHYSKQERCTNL

Compound	Ratio IC50 [1]	IC50 (Cholinesterase) [µM]	IC50 (Acetylcholinesterase) [µM]	inhibition [2]	inhibition [3]
Nc1cccc(-c2nnc(-c3ccc(O)cc3O)s2)c1	48.7	84.3	1.73		
O=[N+]([O-])c1cccc(-c2nnc(-c3ccc(O)cc3O)s2)c1	47.9	32.1	0.67		
CN(C)C(=O)Oc1cccc([N+](C)(C)C)c1 [NEOSTIGMINE BROMIDE]	1.4	0.07	0.05		
Oc1ccc(-c2nnc(-c3cc(Cl)ccc3Cl)s2)c(O)c1	0.17	19.1	112		
Oc1ccc(-c2nnc(-c3ccc(O)cc3O)s2)c(O)c1	14.2	26.7	1.89		
Oc1ccc(-c2nnc(-c3ccc(O)c(O)c3)s2)c(O)c1	11.4	2.16	0.19		
COc1cccc(-c2nnc(-c3ccc(O)cc3O)s2)c1	25.5	27.3	1.87		
COc1ccc(-c2nnc(-c3ccc(O)cc3O)s2)cc1	44.2	96.3	2.18		
Oc1ccc(-c2nnc(-c3ccccc3Br)s2)c(O)c1	4.8	0.29	0.06		
Cc1cccc(-c2nnc(-c3ccc(O)cc3O)s2)c1	106	17	0.16	Active	
COc1cc(-c2nnc(-c3ccc(O)cc3O)s2)cc(OC)c1OC	1150	196	0.17		
Oc1ccc(-c2nnc(-c3ccc(Cl)cc3Cl)s2)c(O)c1	> 3.9	> 500	128		
Oc1ccc(-c2nnc(-c3ccccc3F)s2)c(O)c1	> 467	> 500	1.07		
COc1cc(-c2nnc(-c3ccc(O)cc3O)s2)ccc1O	5.9	112	19.2		
Oc1ccc(-c2nnc(-c3ccccc3Cl)s2)c(O)c1	127	196	1.55		
COc1ccc(-c2nnc(-c3ccc(O)cc3O)s2)cc1OC	> 25.9	> 500	19.3		
Oc1ccc(-c2nnc(-c3ccc(C(F)(F)F)cc3)s2)c(O)c1	294	26.5	0.09		Active
COc1ccc(OC)c(-c2nnc(-c3ccc(O)cc3O)s2)c1	40.5	63.3	1.56		
O=[N+]([O-])c1ccccc1-c1nnc(-c2ccc(O)cc2O)s1	27	57.3	2.12		
Cc1cc(-c2nnc(-c3ccc(O)cc3O)s2)ccc1[N+](=O)[O-]	7.1	148	20.9		
Oc1ccc(-c2nnc(-c3cc(Cl)cc(Cl)c3)s2)c(O)c1	> 11.1	> 500	45.3		
COc1ccccc1-c1nnc(-c2ccc(O)cc2O)s1	7.9	212	26.7		
